Converted amounts (≈) assume the structure as drawn.
Experiments:
Staphylococcus aureus [1] = experiment: Minimum inhibitory concentration against Staphylococcus aureus A 5177 MLSB-i; format: functional
Summary of the method: (§1)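 MICs were determined by agar dilution following National Committee for Clinical Laboratory Standards recommendations. Values are in µg/mL.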

Staphylococcus aureus [2] = experiment: Minimum inhibitory concentration against Staphylococcus aureus A 5278 MLSB-c; format: functional; summary of the method: as §1
Mus musculus [3] = organism: Mus musculus; experiment: Mouse protection tests for effective dose against Staphylococcus aureus 10649 ((erythromycin susceptible strain)) infected mice; format: functional
Mus musculus [4] = organism: Mus musculus; experiment: Mouse protection tests for effective dose against Streptococcus pneumoniae 6303 ((erythromycin susceptible strain)) infected mice; format: functional
[5] = Minimum inhibitory concentration against Streptococcus pyogenes PIU2548 efflux; format: functional; summary of the method: as §1
Staphylococcus aureus [6] = experiment: Minimum inhibitory concentration against Staphylococcus aureus 10649 (erythromycin susceptible strain); format: functional; summary of the method: as §1
Streptococcus pneumoniae [7] = experiment: Minimum inhibitory concentration against Streptococcus pneumoniae 5649 efflux; format: functional; summary of the method: as §1
[8] = Minimum inhibitory concentration against Streptococcus pneumoniae 5737 MLSB; format: functional; summary of the method: as §1
Streptococcus pneumoniae [9] = experiment: Minimum inhibitory concentration against Streptococcus pneumoniae ATCC 6303 Ery-S; format: functional; summary of the method: as §1
Streptococcus pneumoniae [10] = experiment: Minimum inhibitory concentration against Streptococcus pneumoniae 6303 (erythromycin susceptible strain); format: functional; summary of the method: as §1
[11] = Minimum inhibitory concentration against Streptococcus pyogenes 930MLSB; format: functional; summary of the method: as §1
Staphylococcus aureus [12] = experiment: Minimum inhibitory concentration against Staphylococcus aureus ATCC 6538PEry-S; format: functional; conditions: ATCC 6538P; summary of the method: as §1
[13] = Minimum inhibitory concentration against Streptococcus pyogenes EES 61 Ery-S; format: functional; summary of the method: as §1
[14] = Minimum inhibitory concentration against Haemophilus influenzae DILL Amp-R; format: functional; summary of the method: as §1
Streptococcus pneumoniae [15] = experiment: Cell free inhibiting activity against MLSB-resistant strain Streptococcus pneumoniae 1813 (methylated ribosomes for transcription/translation assay)
Streptococcus pneumoniae [16] = experiment: Cell free inhibiting activity against erythromycin-susceptible strain Streptococcus pneumoniae 5635 (Wild type ribosomes for transcription/translation assay)
Staphylococcus aureus [17] = experiment: Minimum against Staphylococcus aureus 10649 (erythromycin susceptible strain); format: functional; summary of the method: as §1
Streptococcus pneumoniae [18] = experiment: Cell free inhibiting activity against Streptococcus pneumoniae 1813 (methylated ribosomes for transcription/translation assay); format: functional
Streptococcus pneumoniae [19] = experiment: Cell free inhibiting activity against Streptococcus pneumoniae 5635(Wild type ribosomes for transcription/translation assay); format: functional
Summary of the method: (§2)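 Cell-free coupled transcription/translation assay using bacterial ribosome S-30 extracts. Wild-type ribosomes were isolated from the erythromycin-susceptible strain S. pneumoniae 5635. Inhibition is reported as IC50 (µM).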

Streptococcus pneumoniae [20] = experiment: Minimum against Streptococcus pneumoniae 6303 (erythromycin susceptible strain); format: functional
Summary of the method: (§3)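 Whole-cell MIC determined by agar dilution following National Committee for Clinical Laboratory Standards recommendations; values expressed in µg/mL.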

Mus musculus [21] = organism: Mus musculus; experiment: Effective dose against Streptococcus pneumoniae 6303 (erythromycin susceptible strain); format: functional
[22] = Minimum inhibitory concentration againstH. influenzae DILL Amp-R; format: functional; conditions: Haemophilus influenzae; summary of the method: as §3
Streptococcus pneumoniae [23] = experiment: Cell free inhibiting activity against erythromycin-susceptible strain Streptococcus pneumoniae 5635 (Wild type ribosomes for transcription/translation assay); format: functional; summary of the method: as §2
Streptococcus pneumoniae [24] = experiment: Cell free inhibiting activity against MLSB-resistant strain Streptococcus pneumoniae 1813 (methylated ribosomes for transcription/translation assay); remark: listed apart in the source

CC[C@H]1OC(=O)[C@H](C)C(=O)[C@H](C)[C@@H](O[C@@H]2O[C@H](C)C[C@H](N(C)C)[C@H]2O)[C@](C)(OC/C=C/c2ccc3nccnc3c2)C[C@@H](C)C(=O)[C@H](C)[C@H]2NC(=O)O[C@@]21C
MIC (Staphylococcus aureus [1]): 0.1 µg/mL (≈ 0.13 µM) | MIC (Staphylococcus aureus [2]): > 100 µg/mL | ED50 (Mus musculus [3]): < 6.25 mg/kg | ED50 (Mus musculus [4]): 33.1 mg/kg | MIC [5]: 0.25 µg/mL (≈ 0.326 µM) | MIC (Staphylococcus aureus [6]): 0.1 µg/mL (≈ 0.13 µM) | MIC (Streptococcus pneumoniae [7]): 0.5 µg/mL (≈ 0.652 µM) | MIC [8]: 0.25 µg/mL (≈ 0.326 µM) | MIC (Streptococcus pneumoniae [9]): 0.015 µg/mL (≈ 0.0196 µM) | MIC (Streptococcus pneumoniae [10]): 0.015 µg/mL (≈ 0.0196 µM) | MIC [11]: 1 µg/mL (≈ 1.3 µM) | MIC (Staphylococcus aureus [12]): 0.1 µg/mL (≈ 0.13 µM) | MIC [13]: 0.03 µg/mL (≈ 0.0391 µM) | MIC [14]: 2 µg/mL (≈ 2.61 µM) | IC50 (Streptococcus pneumoniae [15]): 40000 nM | IC50 (Streptococcus pneumoniae [16]): 80 nM

CC[C@H]1OC(=O)[C@H](C)[C@@H](O[C@H]2C[C@@](C)(OC)[C@@H](O)[C@H](C)O2)[C@H](C)[C@@H](O[C@@H]2O[C@H](C)C[C@H](N(C)C)[C@H]2O)[C@](C)(OC)C[C@@H](C)C(=O)[C@H](C)[C@@H](O)[C@]1(C)O [CLARITHROMYCIN]
ED50 (Mus musculus [3]): 16.7 mg/kg | ED50 (Mus musculus [4]): 27.9 mg/kg | MIC (Staphylococcus aureus [17]): 0.2 µg/mL (≈ 0.267 µM) | IC50 (Streptococcus pneumoniae [18]): > 500000 nM | IC50 (Streptococcus pneumoniae [19]): 90 nM | MIC (Streptococcus pneumoniae [20]): 0.03 µg/mL (≈ 0.0401 µM)

CC[C@H]1OC(=O)[C@H](C)[C@@H](O[C@H]2C[C@@](C)(OC)[C@@H](O)[C@H](C)O2)[C@H](C)[C@@H](O[C@@H]2O[C@H](C)C[C@H](N(C)C)[C@H]2O)[C@](C)(O)C[C@@H](C)CN(C)[C@H](C)[C@@H](O)[C@]1(C)O [AZITHROMYCIN]
ED50 (Mus musculus [3]): 24.8 mg/kg | ED50 (Mus musculus [21]): 18.8 mg/kg | MIC (Staphylococcus aureus [6]): 0.78 µg/mL (≈ 1.04 µM) | IC50 (Streptococcus pneumoniae [18]): > 500000 nM | IC50 (Streptococcus pneumoniae [19]): 170 nM | MIC (Streptococcus pneumoniae [10]): 0.12 µg/mL (≈ 0.16 µM)

CC[C@H]1OC(=O)[C@H](C)[C@@H](O[C@H]2C[C@@](C)(OC)[C@@H](O)[C@H](C)O2)[C@H](C)[C@@H](O[C@@H]2O[C@H](C)C[C@H](N(C)C)[C@H]2O)[C@](C)(O)C[C@@H](C)C(=O)[C@H](C)[C@@H](O)[C@]1(C)O [ERYTHROMYCIN]
MIC (Staphylococcus aureus [1]): 6.2 µg/mL (≈ 8.45 µM) | MIC (Staphylococcus aureus [2]): > 100 µg/mL | MIC [22]: 8 µg/mL (≈ 10.9 µM) | MIC [5]: 16 µg/mL (≈ 21.8 µM) | IC50 (Streptococcus pneumoniae [23]): 120 nM | MIC (Streptococcus pneumoniae [7]): 32 µg/mL (≈ 43.6 µM) | MIC [8]: > 128 µg/mL | MIC (Streptococcus pneumoniae [9]): 0.06 µg/mL (≈ 0.0818 µM) | MIC [11]: > 128 µg/mL | MIC (Staphylococcus aureus [12]): 0.2 µg/mL (≈ 0.273 µM) | MIC [13]: 0.06 µg/mL (≈ 0.0818 µM) | IC50 (Streptococcus pneumoniae [24]): > 500000 nM

C=CCO[C@]1(C)C[C@@H](C)C(=O)[C@H](C)[C@@H](O)[C@](C)(O)[C@@H](CC)OC(=O)[C@H](C)[C@@H](O[C@H]2C[C@@](C)(OC)[C@@H](O)[C@H](C)O2)[C@H](C)[C@H]1O[C@@H]1O[C@H](C)C[C@H](N(C)C)[C@H]1O
MIC (Staphylococcus aureus [1]): 12.5 µg/mL (≈ 16.1 µM) | MIC (Staphylococcus aureus [2]): > 100 µg/mL | MIC [22]: 32 µg/mL (≈ 41.3 µM) | MIC [5]: 64 µg/mL (≈ 82.7 µM) | IC50 (Streptococcus pneumoniae [23]): 150 nM | MIC [11]: > 128 µg/mL | MIC (Staphylococcus aureus [12]): 0.78 µg/mL (≈ 1.01 µM) | IC50 (Streptococcus pneumoniae [15]): > 500000 nM

CC[C@H]1OC(=O)[C@H](C)C(=O)[C@H](C)[C@@H](O[C@@H]2O[C@H](C)C[C@H](N(C)C)[C@H]2O)[C@](C)(OCC=Cc2cnc3ccccc3c2)C[C@@H](C)C(=O)[C@H](C)[C@H]2NC(=O)O[C@@]21C [CETHROMYCIN]
MIC (Staphylococcus aureus [1]): 0.05 µg/mL (≈ 0.0653 µM) | MIC (Staphylococcus aureus [2]): > 100 µg/mL | ED50 (Mus musculus [3]): 9.4 mg/kg | ED50 (Mus musculus [4]): 7.8 mg/kg | MIC [5]: 0.25 µg/mL (≈ 0.326 µM) | MIC (Staphylococcus aureus [6]): 0.05 µg/mL (≈ 0.0653 µM) | MIC (Streptococcus pneumoniae [7]): 0.125 µg/mL (≈ 0.163 µM) | MIC [8]: 0.25 µg/mL (≈ 0.326 µM) | MIC (Streptococcus pneumoniae [9]): 0.004 µg/mL (≈ 0.00522 µM) | MIC (Streptococcus pneumoniae [10]): 0.004 µg/mL (≈ 0.00522 µM) | MIC [11]: 1 µg/mL (≈ 1.31 µM) | MIC (Staphylococcus aureus [12]): 0.05 µg/mL (≈ 0.0653 µM) | MIC [13]: 0.004 µg/mL (≈ 0.00522 µM) | MIC [14]: 2 µg/mL (≈ 2.61 µM) | IC50 (Streptococcus pneumoniae [15]): 28000 nM | IC50 (Streptococcus pneumoniae [16]): 40 nM

CC[C@H]1OC(=O)[C@H](C)C(=O)[C@H](C)[C@@H](O[C@@H]2O[C@H](C)C[C@H](N(C)C)[C@H]2O)[C@](C)(OC/C=C/c2cnc3cccnc3c2)C[C@@H](C)C(=O)[C@H](C)[C@H]2NC(=O)O[C@@]21C
MIC (Staphylococcus aureus [1]): 0.05 µg/mL (≈ 0.0652 µM) | MIC (Staphylococcus aureus [2]): > 100 µg/mL | ED50 (Mus musculus [3]): 12.5 mg/kg | ED50 (Mus musculus [4]): 17.3 mg/kg | MIC [5]: 0.5 µg/mL (≈ 0.652 µM) | MIC (Staphylococcus aureus [6]): 0.05 µg/mL (≈ 0.0652 µM) | MIC (Streptococcus pneumoniae [7]): 1 µg/mL (≈ 1.3 µM) | MIC [8]: 0.25 µg/mL (≈ 0.326 µM) | MIC (Streptococcus pneumoniae [9]): 0.015 µg/mL (≈ 0.0196 µM) | MIC (Streptococcus pneumoniae [10]): 0.015 µg/mL (≈ 0.0196 µM) | MIC [11]: 2 µg/mL (≈ 2.61 µM) | MIC (Staphylococcus aureus [12]): 0.05 µg/mL (≈ 0.0652 µM) | MIC [13]: 0.03 µg/mL (≈ 0.0391 µM) | MIC [14]: 2 µg/mL (≈ 2.61 µM) | IC50 (Streptococcus pneumoniae [15]): 25000 nM | IC50 (Streptococcus pneumoniae [16]): 100 nM

CC[C@H]1OC(=O)[C@H](C)C(=O)[C@H](C)[C@@H](O[C@@H]2O[C@H](C)C[C@H](N(C)C)[C@H]2O)[C@](C)(OC/C=C/c2cnc3ccsc3c2)C[C@@H](C)C(=O)[C@H](C)[C@H]2NC(=O)O[C@@]21C
MIC (Staphylococcus aureus [1]): 0.05 µg/mL (≈ 0.0648 µM) | MIC (Staphylococcus aureus [2]): > 100 µg/mL | ED50 (Mus musculus [3]): > 50 mg/kg | MIC [5]: 0.25 µg/mL (≈ 0.324 µM) | MIC (Staphylococcus aureus [6]): 0.05 µg/mL (≈ 0.0648 µM) | IC50 (Streptococcus pneumoniae [23]): 70 nM | MIC (Streptococcus pneumoniae [7]): 0.25 µg/mL (≈ 0.324 µM) | MIC [8]: 0.5 µg/mL (≈ 0.648 µM) | MIC (Streptococcus pneumoniae [9]): 0.004 µg/mL (≈ 0.00518 µM) | MIC (Streptococcus pneumoniae [10]): 0.004 µg/mL (≈ 0.00518 µM) | MIC [11]: 1 µg/mL (≈ 1.3 µM) | MIC (Staphylococcus aureus [12]): 0.05 µg/mL (≈ 0.0648 µM) | MIC [13]: 0.008 µg/mL (≈ 0.0104 µM) | MIC [14]: 2 µg/mL (≈ 2.59 µM) | IC50 (Streptococcus pneumoniae [15]): 150000 nM

From ChEMBL document CHEMBL1134286, “Novel erythromycin derivatives with aryl groups tethered to the C-6 position are potent protein synthesis inhibitors and active against multidrug-resistant respiratory pathogens” (J Med Chem, 2001)
